The source made the active and inactive calls. No cut-off for these calls is given here.
Tests used:
L5178Y = assay: Cytotoxicity against mouse L5178Y cells assessed as growth inhibition by MTT assay; assay type: functional, cell-based
Outline: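 L5178Y mouse lymphoma cells; MTT microculture tetrazolium read-out, compared with untreated controls; media with 0.1% EGMME-DMSO as negative control; three independent experiments, each in triplicate.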

[1] = target: Serine/threonine-protein kinase Nek6 (Homo sapiens, UniProt Q9HC98); assay: Inhibition of recombinant NEK6 (unknown origin) assessed as incorporation of [gamma-33P]-ATP into substrate by radiometric assay
Outline: (§1)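 Radiometric 33PanQinase format: recombinant kinase incubated with [γ-33P]ATP plus unlabeled ATP and kinase substrate; substrate-incorporated label measured by FlashPlate counting; compounds screened at 10 μM each across a 16-kinase panel.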

[2] = target: Serine/threonine-protein kinase PLK1 (Homo sapiens, UniProt P53350); assay: Inhibition of recombinant PLK1 (unknown origin) using casein as substrate assessed as incorporation of [gamma-33P]-ATP into substrate by radiometric assay
[3] = target: T1, Serine/threonine-protein kinase Nek2 (Homo sapiens, UniProt P51955); assay: Inhibition of recombinant NEK2 (unknown origin) assessed as incorporation of [gamma-33P]-ATP into substrate by radiometric assay
T1 sequence (P51955 whole entry): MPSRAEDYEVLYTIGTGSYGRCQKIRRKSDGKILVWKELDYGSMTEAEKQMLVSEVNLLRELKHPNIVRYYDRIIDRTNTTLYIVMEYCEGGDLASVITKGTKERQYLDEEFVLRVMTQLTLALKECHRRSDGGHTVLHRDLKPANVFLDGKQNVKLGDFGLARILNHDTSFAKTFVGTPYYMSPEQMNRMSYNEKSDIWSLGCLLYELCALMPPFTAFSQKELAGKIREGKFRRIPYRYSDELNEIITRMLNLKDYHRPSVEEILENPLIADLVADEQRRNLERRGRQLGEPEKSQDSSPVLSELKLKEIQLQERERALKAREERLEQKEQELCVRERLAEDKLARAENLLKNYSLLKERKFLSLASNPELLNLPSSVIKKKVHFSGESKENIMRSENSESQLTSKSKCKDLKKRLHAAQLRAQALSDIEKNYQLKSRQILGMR

Aurora kinase B = Aurora kinase B (Homo sapiens, UniProt Q96GD4); assay: Inhibition of recombinant aurora kinase B (unknown origin) using tetra(LRRWSLG) as substrate assessed as incorporation of [gamma-33P]-ATP into substrate by radiometric assay
[4] = target: T2, NUAK family SNF1-like kinase 1 (Homo sapiens, UniProt O60285); assay: Inhibition of recombinant ARK5 (unknown origin) assessed as incorporation of [gamma-33P]-ATP into substrate by radiometric assay; outline: as §1
T2 sequence (O60285 whole entry): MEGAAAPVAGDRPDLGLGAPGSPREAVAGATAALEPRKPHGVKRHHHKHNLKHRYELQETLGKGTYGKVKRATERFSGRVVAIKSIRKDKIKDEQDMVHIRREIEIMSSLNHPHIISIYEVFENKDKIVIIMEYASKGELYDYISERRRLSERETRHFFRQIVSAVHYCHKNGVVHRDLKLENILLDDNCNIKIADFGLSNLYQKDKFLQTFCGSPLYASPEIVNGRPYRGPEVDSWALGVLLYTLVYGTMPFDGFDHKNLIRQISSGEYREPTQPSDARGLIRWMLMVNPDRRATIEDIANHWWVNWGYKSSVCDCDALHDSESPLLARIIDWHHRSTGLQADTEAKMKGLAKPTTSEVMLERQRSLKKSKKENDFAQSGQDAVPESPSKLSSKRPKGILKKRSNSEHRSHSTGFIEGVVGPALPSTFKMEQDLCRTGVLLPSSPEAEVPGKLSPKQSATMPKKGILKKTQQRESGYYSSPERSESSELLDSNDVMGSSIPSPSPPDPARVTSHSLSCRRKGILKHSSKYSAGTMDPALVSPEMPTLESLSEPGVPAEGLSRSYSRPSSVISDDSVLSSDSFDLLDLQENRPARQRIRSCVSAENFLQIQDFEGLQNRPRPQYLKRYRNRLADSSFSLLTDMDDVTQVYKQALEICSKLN

[5] = target: T3, Insulin-like growth factor 1 receptor (Homo sapiens, UniProt P08069); assay: Inhibition of recombinant IGF1R (unknown origin) using Poly (Glu,Tyr) 4:1 as substrate assessed as incorporation of [gamma-33P]-ATP into substrate by radiometric assay
[6] = target: T4, Vascular endothelial growth factor receptor 2 (Homo sapiens, UniProt P35968); assay: Inhibition of recombinant VEGFR2 (unknown origin) using poly(Glu,Tyr)4:1 as substrate assessed as incorporation of [gamma-33P]-ATP into substrate by radiometric assay; outline: as §1
[7] = target: RAC-alpha serine/threonine-protein kinase (Homo sapiens, UniProt P31749); assay: Inhibition of recombinant AKT1 (unknown origin) using GSK3 (14 to 27) as substrate assessed as incorporation of [gamma-33P]-ATP into substrate by radiometric assay; outline: as §1
[8] = target: T5, Tyrosine-protein kinase receptor UFO (Homo sapiens, UniProt P30530); assay: Inhibition of recombinant AXL (unknown origin) assessed as incorporation of [gamma-33P]-ATP into substrate by radiometric assay
T5 sequence (P30530 whole entry): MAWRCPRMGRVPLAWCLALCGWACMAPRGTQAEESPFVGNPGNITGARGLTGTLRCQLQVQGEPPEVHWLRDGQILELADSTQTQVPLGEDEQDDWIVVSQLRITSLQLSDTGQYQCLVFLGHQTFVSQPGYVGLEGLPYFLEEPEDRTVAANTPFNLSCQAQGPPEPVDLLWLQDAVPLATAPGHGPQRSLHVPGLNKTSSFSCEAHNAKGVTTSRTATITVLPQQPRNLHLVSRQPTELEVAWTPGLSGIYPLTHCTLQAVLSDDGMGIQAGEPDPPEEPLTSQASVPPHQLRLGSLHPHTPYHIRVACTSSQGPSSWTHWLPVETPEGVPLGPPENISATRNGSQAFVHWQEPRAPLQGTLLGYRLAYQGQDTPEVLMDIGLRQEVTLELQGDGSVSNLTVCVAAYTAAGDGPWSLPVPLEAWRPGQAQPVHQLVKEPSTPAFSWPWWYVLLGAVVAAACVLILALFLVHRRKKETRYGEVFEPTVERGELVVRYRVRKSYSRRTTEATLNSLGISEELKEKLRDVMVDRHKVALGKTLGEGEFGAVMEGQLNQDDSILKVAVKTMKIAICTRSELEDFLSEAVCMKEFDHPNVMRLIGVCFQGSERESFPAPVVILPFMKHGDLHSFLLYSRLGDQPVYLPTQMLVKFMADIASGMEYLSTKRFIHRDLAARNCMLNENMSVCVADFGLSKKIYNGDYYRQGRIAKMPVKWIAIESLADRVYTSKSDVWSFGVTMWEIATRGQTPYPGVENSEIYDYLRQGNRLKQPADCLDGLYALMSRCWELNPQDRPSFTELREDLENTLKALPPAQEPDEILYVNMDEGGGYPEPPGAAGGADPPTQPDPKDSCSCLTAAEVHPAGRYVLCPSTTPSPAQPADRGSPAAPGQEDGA

[9] = target: Serine/threonine-protein kinase pim-1 (Homo sapiens, UniProt P11309); assay: Inhibition of recombinant PIM1 (unknown origin) assessed as incorporation of [gamma-33P]-ATP into substrate by radiometric assay; outline: as §1
[10] = target: Hepatocyte growth factor receptor (Homo sapiens, UniProt P08581); assay: Inhibition of wild type MET (unknown origin) assessed as incorporation of [gamma-33P]-ATP into substrate by radiometric assay
[11] = target: Serine/threonine-protein kinase N1 (Homo sapiens, UniProt Q16512); assay: Inhibition of recombinant PRK1 (unknown origin) using casein as substrate assessed as incorporation of [gamma-33P]-ATP into substrate by radiometric assay; outline: as §1
[12] = target: Dual specificity mitogen-activated protein kinase kinase 1 (Homo sapiens, UniProt Q02750); assay: Inhibition of wild type MEK1 (unknown origin) assessed as incorporation of [gamma-33P]-ATP into substrate by radiometric assay
[13] = target: T6, Proto-oncogene tyrosine-protein kinase Src (Homo sapiens, UniProt P12931); assay: Inhibition of recombinant SRC (unknown origin) using casein as substrate assessed as incorporation of [gamma-33P]-ATP into substrate by radiometric assay
[14] = target: T7, ALK tyrosine kinase receptor (Homo sapiens, UniProt Q9UM73); assay: Inhibition of recombinant ALK (unknown origin) assessed as incorporation of [gamma-33P]-ATP into substrate by radiometric assay
Target sequence in this assay (Q9UM73 whole entry): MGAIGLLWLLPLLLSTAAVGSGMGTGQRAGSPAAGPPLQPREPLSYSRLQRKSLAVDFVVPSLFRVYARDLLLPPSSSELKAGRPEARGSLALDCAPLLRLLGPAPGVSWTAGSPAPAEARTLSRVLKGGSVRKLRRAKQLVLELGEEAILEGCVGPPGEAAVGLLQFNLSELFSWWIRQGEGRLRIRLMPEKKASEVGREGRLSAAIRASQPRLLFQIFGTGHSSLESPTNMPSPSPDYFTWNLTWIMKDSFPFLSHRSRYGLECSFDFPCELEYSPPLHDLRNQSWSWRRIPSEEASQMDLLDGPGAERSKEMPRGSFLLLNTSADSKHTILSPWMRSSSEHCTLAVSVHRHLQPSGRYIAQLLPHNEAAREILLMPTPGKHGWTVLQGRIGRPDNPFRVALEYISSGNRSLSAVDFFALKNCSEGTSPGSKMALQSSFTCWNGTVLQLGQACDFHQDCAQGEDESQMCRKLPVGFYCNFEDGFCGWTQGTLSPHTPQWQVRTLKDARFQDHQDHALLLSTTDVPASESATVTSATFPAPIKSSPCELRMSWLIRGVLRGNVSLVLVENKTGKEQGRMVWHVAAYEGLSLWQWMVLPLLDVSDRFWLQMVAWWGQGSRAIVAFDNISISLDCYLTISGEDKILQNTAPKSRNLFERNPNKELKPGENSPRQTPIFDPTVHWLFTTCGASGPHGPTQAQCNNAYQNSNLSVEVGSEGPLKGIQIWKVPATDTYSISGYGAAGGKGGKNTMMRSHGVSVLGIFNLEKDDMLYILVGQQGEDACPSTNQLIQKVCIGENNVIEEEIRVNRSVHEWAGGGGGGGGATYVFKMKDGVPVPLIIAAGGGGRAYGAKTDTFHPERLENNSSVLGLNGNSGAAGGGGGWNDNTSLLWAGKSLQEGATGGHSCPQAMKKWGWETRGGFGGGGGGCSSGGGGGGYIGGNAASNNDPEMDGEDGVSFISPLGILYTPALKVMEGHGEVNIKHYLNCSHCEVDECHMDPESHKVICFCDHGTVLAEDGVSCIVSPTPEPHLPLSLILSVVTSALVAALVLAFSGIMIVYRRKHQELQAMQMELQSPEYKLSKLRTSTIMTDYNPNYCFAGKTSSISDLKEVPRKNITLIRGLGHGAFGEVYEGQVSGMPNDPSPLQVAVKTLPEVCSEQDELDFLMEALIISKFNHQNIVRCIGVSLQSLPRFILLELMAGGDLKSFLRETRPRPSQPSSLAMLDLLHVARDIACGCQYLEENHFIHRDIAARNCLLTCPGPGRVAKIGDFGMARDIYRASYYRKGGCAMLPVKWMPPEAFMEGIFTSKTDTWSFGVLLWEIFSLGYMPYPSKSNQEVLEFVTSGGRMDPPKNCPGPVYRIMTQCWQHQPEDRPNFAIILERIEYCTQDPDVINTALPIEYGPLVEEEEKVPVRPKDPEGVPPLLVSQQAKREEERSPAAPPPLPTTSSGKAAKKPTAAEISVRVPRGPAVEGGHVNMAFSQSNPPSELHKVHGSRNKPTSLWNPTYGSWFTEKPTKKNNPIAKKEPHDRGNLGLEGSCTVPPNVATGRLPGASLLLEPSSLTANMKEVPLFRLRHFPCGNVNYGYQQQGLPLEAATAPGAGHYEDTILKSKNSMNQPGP

Focal adhesion kinase 1 [15] = target: T8, Focal adhesion kinase 1 (Homo sapiens, UniProt Q05397); assay: Inhibition of recombinant FAK (unknown origin) assessed as incorporation of [gamma-33P]-ATP into substrate by radiometric assay; outline: as §1
[16] = target: T7, ALK tyrosine kinase receptor; assay: Inhibition of recombinant ALK (unknown origin) assessed as incorporation of [gamma-33P]-ATP into substrate at 10 uM by radiometric assay; outline: as §1
Target sequence in this assay (Q9UM73 19-1620 limits assumed): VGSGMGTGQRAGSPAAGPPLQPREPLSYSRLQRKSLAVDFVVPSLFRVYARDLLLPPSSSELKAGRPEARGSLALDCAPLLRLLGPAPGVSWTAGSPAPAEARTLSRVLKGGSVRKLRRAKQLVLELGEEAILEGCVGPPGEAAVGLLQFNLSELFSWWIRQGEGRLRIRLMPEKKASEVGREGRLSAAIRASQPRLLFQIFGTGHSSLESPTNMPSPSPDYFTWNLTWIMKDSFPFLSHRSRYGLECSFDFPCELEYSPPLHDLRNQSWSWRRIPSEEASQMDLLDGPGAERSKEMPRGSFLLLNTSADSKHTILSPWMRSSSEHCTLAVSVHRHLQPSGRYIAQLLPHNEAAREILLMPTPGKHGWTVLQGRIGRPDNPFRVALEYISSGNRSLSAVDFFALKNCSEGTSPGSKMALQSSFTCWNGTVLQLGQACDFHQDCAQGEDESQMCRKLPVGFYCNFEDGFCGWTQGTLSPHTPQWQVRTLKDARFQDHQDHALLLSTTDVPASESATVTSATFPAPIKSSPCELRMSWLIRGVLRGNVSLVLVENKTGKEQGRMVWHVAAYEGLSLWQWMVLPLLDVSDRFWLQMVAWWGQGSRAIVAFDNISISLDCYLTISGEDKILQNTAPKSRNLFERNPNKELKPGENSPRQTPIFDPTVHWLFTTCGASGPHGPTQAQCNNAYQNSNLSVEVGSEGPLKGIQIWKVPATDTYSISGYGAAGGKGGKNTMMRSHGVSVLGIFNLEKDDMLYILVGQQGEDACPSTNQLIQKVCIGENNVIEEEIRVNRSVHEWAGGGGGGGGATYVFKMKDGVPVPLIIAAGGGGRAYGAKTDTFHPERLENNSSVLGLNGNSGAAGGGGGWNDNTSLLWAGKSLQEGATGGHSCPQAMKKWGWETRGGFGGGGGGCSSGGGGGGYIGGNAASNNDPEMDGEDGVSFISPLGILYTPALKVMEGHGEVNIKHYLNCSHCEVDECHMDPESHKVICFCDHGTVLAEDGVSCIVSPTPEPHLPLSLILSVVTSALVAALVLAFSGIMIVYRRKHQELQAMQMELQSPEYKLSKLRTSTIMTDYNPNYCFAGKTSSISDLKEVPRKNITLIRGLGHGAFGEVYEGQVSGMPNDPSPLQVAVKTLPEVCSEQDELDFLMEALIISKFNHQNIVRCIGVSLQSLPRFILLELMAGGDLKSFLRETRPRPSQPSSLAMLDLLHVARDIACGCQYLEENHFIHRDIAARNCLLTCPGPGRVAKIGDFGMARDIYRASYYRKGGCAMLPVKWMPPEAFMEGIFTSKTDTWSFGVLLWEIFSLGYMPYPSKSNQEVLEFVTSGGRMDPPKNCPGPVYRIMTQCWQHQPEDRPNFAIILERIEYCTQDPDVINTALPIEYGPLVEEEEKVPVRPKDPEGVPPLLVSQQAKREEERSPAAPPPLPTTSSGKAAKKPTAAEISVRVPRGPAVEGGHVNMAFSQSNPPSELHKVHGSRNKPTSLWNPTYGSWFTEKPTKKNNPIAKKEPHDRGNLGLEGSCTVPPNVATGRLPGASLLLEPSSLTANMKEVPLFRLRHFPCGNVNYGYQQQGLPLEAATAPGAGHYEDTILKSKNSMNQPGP

Focal adhesion kinase 1 [17] = target: T8, Focal adhesion kinase 1; assay: Inhibition of recombinant FAK (unknown origin) assessed as incorporation of [gamma-33P]-ATP into substrate at 10 uM by radiometric assay; outline: as §1
[18] = target: T6, Proto-oncogene tyrosine-protein kinase Src; assay: Inhibition of recombinant SRC (unknown origin) using casein as substrate assessed as incorporation of [gamma-33P]-ATP into substrate at 10 uM by radiometric assay; outline: as §1
[19] = target: T4, Vascular endothelial growth factor receptor 2; assay: Inhibition of recombinant VEGFR2 (unknown origin) using poly(Glu,Tyr)4:1 as substrate assessed as incorporation of [gamma-33P]-ATP into substrate at 10 uM by radiometric assay; outline: as §1
[20] = target: T3, Insulin-like growth factor 1 receptor; assay: Inhibition of recombinant IGF1R (unknown origin) using Poly (Glu,Tyr) 4:1 as substrate assessed as incorporation of [gamma-33P]-ATP into substrate at 10 uM by radiometric assay; outline: as §1

Sequence of Serine/threonine-protein kinase Nek6 (Q9HC98 whole entry): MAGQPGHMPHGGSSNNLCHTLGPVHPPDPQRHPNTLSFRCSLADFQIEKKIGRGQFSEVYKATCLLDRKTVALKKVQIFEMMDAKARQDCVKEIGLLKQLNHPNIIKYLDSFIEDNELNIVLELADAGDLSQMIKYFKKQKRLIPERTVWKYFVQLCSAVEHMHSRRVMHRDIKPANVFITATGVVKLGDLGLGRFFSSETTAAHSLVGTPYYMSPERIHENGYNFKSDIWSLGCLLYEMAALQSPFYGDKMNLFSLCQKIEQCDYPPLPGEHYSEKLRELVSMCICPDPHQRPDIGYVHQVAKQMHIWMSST
Sequence of RAC-alpha serine/threonine-protein kinase (P31749 whole entry): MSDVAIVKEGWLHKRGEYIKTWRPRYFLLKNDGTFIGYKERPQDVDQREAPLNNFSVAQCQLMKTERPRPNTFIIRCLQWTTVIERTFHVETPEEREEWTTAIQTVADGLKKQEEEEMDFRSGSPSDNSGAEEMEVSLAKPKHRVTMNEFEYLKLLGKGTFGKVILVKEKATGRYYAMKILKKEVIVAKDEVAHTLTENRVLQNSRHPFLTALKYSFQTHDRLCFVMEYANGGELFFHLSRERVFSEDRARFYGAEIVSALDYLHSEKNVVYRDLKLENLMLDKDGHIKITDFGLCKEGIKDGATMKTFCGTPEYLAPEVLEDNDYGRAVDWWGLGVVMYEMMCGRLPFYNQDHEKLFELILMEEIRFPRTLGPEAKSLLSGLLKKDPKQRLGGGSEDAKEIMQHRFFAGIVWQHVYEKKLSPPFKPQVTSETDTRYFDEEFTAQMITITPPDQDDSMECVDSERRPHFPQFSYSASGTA
T6 sequence (P12931 2-536 limits assumed): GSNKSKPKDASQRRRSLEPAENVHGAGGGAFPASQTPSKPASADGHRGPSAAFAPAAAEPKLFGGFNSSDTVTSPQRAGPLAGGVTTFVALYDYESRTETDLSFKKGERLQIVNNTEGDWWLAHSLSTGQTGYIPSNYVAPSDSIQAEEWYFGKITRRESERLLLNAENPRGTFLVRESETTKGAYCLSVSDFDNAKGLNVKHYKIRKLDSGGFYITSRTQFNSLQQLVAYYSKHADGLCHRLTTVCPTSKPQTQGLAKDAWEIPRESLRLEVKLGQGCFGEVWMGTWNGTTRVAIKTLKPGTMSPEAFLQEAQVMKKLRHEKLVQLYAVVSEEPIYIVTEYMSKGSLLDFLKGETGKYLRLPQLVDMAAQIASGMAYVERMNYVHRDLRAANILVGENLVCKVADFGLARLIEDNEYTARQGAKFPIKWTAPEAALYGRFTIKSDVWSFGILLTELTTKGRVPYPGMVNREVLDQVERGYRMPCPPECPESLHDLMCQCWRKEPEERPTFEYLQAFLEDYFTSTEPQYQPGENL
Sequence of Aurora kinase B (Q96GD4 whole entry): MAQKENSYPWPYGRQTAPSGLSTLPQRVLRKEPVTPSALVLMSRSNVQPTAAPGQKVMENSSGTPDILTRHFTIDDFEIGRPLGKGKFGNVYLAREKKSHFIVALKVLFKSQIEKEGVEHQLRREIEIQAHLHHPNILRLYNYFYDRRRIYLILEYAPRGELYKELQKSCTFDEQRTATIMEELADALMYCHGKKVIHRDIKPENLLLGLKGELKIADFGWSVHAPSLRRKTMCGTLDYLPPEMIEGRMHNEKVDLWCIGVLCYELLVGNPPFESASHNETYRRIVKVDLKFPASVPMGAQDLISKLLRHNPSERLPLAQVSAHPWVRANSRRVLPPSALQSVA

Row | SMILES | IC50 (L5178Y) | IC50 [1] | IC50 [2] | IC50 [3] | IC50 (Aurora kinase B) | IC50 [4] | IC50 [5] | IC50 [6] | IC50 [7] | IC50 [8] | IC50 [9] | IC50 [10] | IC50 [11] | IC50 [12] | IC50 [13] | inhibition [16] | inhibition (Focal adhesion kinase 1 [17]) | inhibition [18] | inhibition [19] | inhibition [20] | also measured
1 | COc1cc2nc(C)oc2c(C[C@]2(C)[C@@H](C)CC[C@@]3(C)C(C)=CCC[C@@H]23)c1O | > 10 µM | > 100 µM | > 100 µM | > 100 µM | > 100 µM | > 100 µM | 3.31 µM | 3.66 µM | > 100 µM | 14.7 µM | > 100 µM | > 100 µM | > 100 µM | > 100 µM | 19.7 µM |  |  |  |  |  | IC50 [14]: 3.38 µM; IC50 (Focal adhesion kinase 1 [15]): 7.78 µM
2 | CC1=CCC[C@H]2[C@](C)(CC3=C(O)C(=O)C=C(NCCc4ccccc4)C3=O)[C@@H](C)CC[C@@]12C | 1.1 µM |  |  |  |  |  |  |  |  |  |  |  |  |  |  | Active | Active | Active | Active | Active | 
3 | CSCCCNC1=CC(=O)C(O)=C(C[C@]2(C)[C@@H](C)CC[C@@]3(C)C(C)=CCC[C@@H]23)C1=O | 1.8 µM |  |  |  |  |  |  |  |  |  |  |  |  |  |  | Active | Active | Active | Active | Active | 
4 | CC1=CCC[C@H]2[C@](C)(CC3=C(O)C(=O)C=C(NCCC(C)C)C3=O)[C@@H](C)CC[C@@]12C | 1.3 µM | 90.8 µM | 100 µM | 29.9 µM | 61 µM | > 100 µM | 1.94 µM | 2.22 µM | 73.2 µM | > 100 µM | 62.6 µM | 40.3 µM | > 100 µM | > 100 µM | 2.2 µM |  |  |  |  |  | IC50 [14]: 0.97 µM; IC50 (Focal adhesion kinase 1 [15]): 3.03 µM
5 | CC1=CCC[C@H]2[C@](C)(Cc3c4oc(C)nc4cc4nc(C)oc34)[C@@H](C)CC[C@@]12C | > 10 µM |  |  |  |  |  |  |  |  |  |  |  |  |  |  | Active | Active |  |  | Active | 
6 | COC(=O)c1cc(O)c(O)c(C[C@]2(C)[C@@H](C)CC[C@@]3(C)C(C)=CCC[C@@H]23)c1 | > 10 µM | 7.72 µM | 21.7 µM | 14.7 µM | 3.89 µM | 29.4 µM | 11.8 µM | 4.81 µM | 48.4 µM | 13.1 µM | 20.3 µM | 3.12 µM | > 100 µM | > 100 µM | 8.62 µM |  |  |  |  |  | IC50 [14]: 2.19 µM; IC50 (Focal adhesion kinase 1 [15]): 4.56 µM
7 | CC1=CCC[C@H]2[C@](C)(CC3=C(O)C(=O)C=C(NCCc4ccc(O)cc4)C3=O)[C@@H](C)CC[C@@]12C | 1.7 µM |  |  |  |  |  |  |  |  |  |  |  |  |  |  | Active | Active | Active | Active | Active | 
8 | CC1=CCC[C@H]2[C@](C)(CC3=C(O)C(=O)C=C(NCCc4c[nH]c5ccccc45)C3=O)[C@@H](C)CC[C@@]12C | 3.7 µM |  |  |  |  |  |  |  |  |  |  |  |  |  |  | Active | Active | Active | Active | Active | 

— ChEMBL document CHEMBL3108666, “Cytotoxic and protein kinase inhibiting nakijiquinones and nakijiquinols from the sponge Dactylospongia metachromia” (J Nat Prod, 2014)
